Source: ChEMBL document CHEMBL1147748, “Overlapping, nonidentical binding sites of different classes of nonpeptide antagonists for the human gonadotropin-releasing hormone receptor” (J Med Chem, 2006)

Columns and labels:
[1] = target: Gonadotropin-releasing hormone receptor (Homo sapiens, UniProt P30968, E111Q); assay: Displacement of [125I]-His5, D-Tyr6]GnRH from mutant GnRHR, GnRHR E111Q
How it was run: (§1)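 Human GnRH-R (wild type or site-directed point mutant) was transiently expressed in COS-7 cells by electroporation, with cells cultured 36-48 h before membranes were prepared. Membranes (5-20 µg per point) were incubated 2 h at room temperature with 0.3 nM tracer and varying competitor in HEPES pH 7.5, 150 mM NaCl, 0.1% BSA, then filtered and counted.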

[2] = target: Gonadotropin-releasing hormone receptor (Homo sapiens, UniProt P30968, Y284L); assay: Displacement of [125I]-His5, D-Tyr6]GnRH from mutant GnRHR, GnRHR Y284L
Sequence of Gonadotropin-releasing hormone receptor (Homo sapiens, UniProt P30968, Y284L) (P30968 whole entry Y284L): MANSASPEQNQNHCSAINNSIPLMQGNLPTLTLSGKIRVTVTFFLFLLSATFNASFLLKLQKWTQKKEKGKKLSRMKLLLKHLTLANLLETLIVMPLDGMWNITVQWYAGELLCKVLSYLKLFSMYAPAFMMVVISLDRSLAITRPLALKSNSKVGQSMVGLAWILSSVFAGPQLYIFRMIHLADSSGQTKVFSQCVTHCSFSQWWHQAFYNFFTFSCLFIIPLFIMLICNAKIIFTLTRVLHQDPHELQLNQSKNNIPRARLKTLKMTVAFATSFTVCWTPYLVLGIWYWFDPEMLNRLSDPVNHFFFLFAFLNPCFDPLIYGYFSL

[3] = target: Gonadotropin-releasing hormone receptor (Homo sapiens, UniProt P30968, F272L); assay: Displacement of [125I]-His5, D-Tyr6]GnRH from mutant GnRHR, GnRHR F272L; how it was run: as §1
[4] = target: Gonadotropin-releasing hormone receptor (Homo sapiens, UniProt P30968, E111K); assay: Displacement of [125I]-His5, D-Tyr6]GnRH from mutant GnRHR, GnRHR E111K; how it was run: as §1
[5] = target: Gonadotropin-releasing hormone receptor (Homo sapiens, UniProt P30968, W280F); assay: Displacement of [125I]-His5, D-Tyr6]GnRH from mutant GnRHR, GnRHR W280F
Sequence of Gonadotropin-releasing hormone receptor (Homo sapiens, UniProt P30968, W280F) (P30968 whole entry W280F): as the sequence (P30968 whole entry Y284L) above, with W280F, L284Y counted along it

[6] = target: Gonadotropin-releasing hormone receptor (Homo sapiens, UniProt P30968, Y283F); assay: Displacement of [125I]-His5, D-Tyr6]GnRH from mutant GnRHR, GnRHR Y283F
Sequence of Gonadotropin-releasing hormone receptor (Homo sapiens, UniProt P30968, Y283F) (P30968 whole entry Y283F): as the sequence (P30968 whole entry Y284L) above, with Y283F, L284Y counted along it

[7] = target: Gonadotropin-releasing hormone receptor (Homo sapiens, UniProt P30968, W291F); assay: Displacement of [125I]-His5, D-Tyr6]GnRH from mutant GnRHR, GnRHR W291F
[8] = target: Gonadotropin-releasing hormone receptor (Homo sapiens, UniProt P30968, Q189K); assay: Displacement of [125I]-His5, D-Tyr6]GnRH from mutant GnRHR, GnRHR Q189K; how it was run: as §1
Sequence of Gonadotropin-releasing hormone receptor (Homo sapiens, UniProt P30968, Q189K) (P30968 whole entry Q189K): as the sequence (P30968 whole entry Y284L) above, with Q189K, L284Y counted along it

[9] = target: Gonadotropin-releasing hormone receptor (Homo sapiens, UniProt P30968, D293K); assay: Displacement of [125I]-His5, D-Tyr6]GnRH from mutant GnRHR, GnRHR D293K; how it was run: as §1
[10] = target: Gonadotropin-releasing hormone receptor (Homo sapiens, UniProt P30968); assay: Displacement of [125I]-His5, D-Tyr6]GnRH from human wild type GnRHR; how it was run: as §1
[11] = target: Gonadotropin-releasing hormone receptor (Homo sapiens, UniProt P30968, E295A); assay: Displacement of [125I]-His5, D-Tyr6]GnRH from mutant GnRHR, GnRHR E295A; how it was run: as §1
[12] = target: Gonadotropin-releasing hormone receptor (Homo sapiens, UniProt P30968, L112A); assay: Displacement of [125I]-His5, D-Tyr6]GnRH from mutant GnRHR, GnRHR L112A; how it was run: as §1
Sequence of Gonadotropin-releasing hormone receptor (Homo sapiens, UniProt P30968, L112A) (P30968 whole entry L112A): as the sequence (P30968 whole entry Y284L) above, with L112A, L284Y counted along it

[13] = target: Gonadotropin-releasing hormone receptor (Homo sapiens, UniProt P30968, A50T); assay: Displacement of [125I]-His5, D-Tyr6]GnRH from mutant GnRHR, GnRHR A50T; how it was run: as §1
[14] = target: Gonadotropin-releasing hormone receptor (Homo sapiens, UniProt P30968, N305A); assay: Displacement of [125I]-His5, D-Tyr6]GnRH from mutant GnRHR, GnRHR N305A; how it was run: as §1
[15] = target: Gonadotropin-releasing hormone receptor (Homo sapiens, UniProt P30968, S186K); assay: Displacement of [125I]-His5, D-Tyr6]GnRH from mutant GnRHR, GnRHR S186K
[16] = target: Gonadotropin-releasing hormone receptor (Homo sapiens, UniProt P30968, H306A); assay: Displacement of [125I]-His5, D-Tyr6]GnRH from mutant GnRHR, GnRHR H306A; how it was run: as §1
Sequence of Gonadotropin-releasing hormone receptor (Homo sapiens, UniProt P30968, H306A) (P30968 whole entry H306A): as the sequence (P30968 whole entry Y284L) above, with L284Y, H306A counted along it

[17] = target: Gonadotropin-releasing hormone receptor (Homo sapiens, UniProt P30968, M24T); assay: Displacement of [125I]-His5, D-Tyr6]GnRH from mutant GnRHR, GnRHR M24T; how it was run: as §1
[18] = target: Gonadotropin-releasing hormone receptor (Homo sapiens, UniProt P30968, N305K); assay: Displacement of [125I]-His5, D-Tyr6]GnRH from mutant GnRHR, GnRHR N305K; how it was run: as §1
[19] = target: Gonadotropin-releasing hormone receptor (Homo sapiens, UniProt P30968, T190K); assay: Displacement of [125I]-His5, D-Tyr6]GnRH from mutant GnRHR, GnRHR T190K
[20] = target: Gonadotropin-releasing hormone receptor (Homo sapiens, UniProt P30968, S124A); assay: Displacement of [125I]-His5, D-Tyr6]GnRH from mutant GnRHR, GnRHR S124A
[21] = target: Gonadotropin-releasing hormone receptor (Homo sapiens, UniProt P30968, K191E); assay: Displacement of [125I]-His5, D-Tyr6]GnRH from mutant GnRHR, GnRHR K191E; how it was run: as §1
Sequence of Gonadotropin-releasing hormone receptor (Homo sapiens, UniProt P30968, K191E) (P30968 whole entry K191E): as the sequence (P30968 whole entry Y284L) above, with K191E, L284Y counted along it

[22] = target: Gonadotropin-releasing hormone receptor (Homo sapiens, UniProt P30968, S203E); assay: Displacement of [125I]-His5, D-Tyr6]GnRH from mutant GnRHR, GnRHR S203E
Sequence of Gonadotropin-releasing hormone receptor (Homo sapiens, UniProt P30968, S203E) (P30968 whole entry S203E): as the sequence (P30968 whole entry Y284L) above, with S203E, L284Y counted along it

[23] = target: Gonadotropin-releasing hormone receptor (Homo sapiens, UniProt P30968, S186D); assay: Displacement of [125I]-His5, D-Tyr6]GnRH from mutant GnRHR, GnRHR S186D
Sequence of Gonadotropin-releasing hormone receptor (Homo sapiens, UniProt P30968, S186D) (P30968 whole entry S186D): as the sequence (P30968 whole entry Y284L) above, with S186D, L284Y counted along it

[24] = target: Gonadotropin-releasing hormone receptor (Homo sapiens, UniProt P30968, N27E); assay: Displacement of [125I]-His5, D-Tyr6]GnRH from mutant GnRHR, GnRHR N27E; how it was run: as §1
[25] = target: Gonadotropin-releasing hormone receptor (Homo sapiens, UniProt P30968, L112K); assay: Displacement of [125I]-His5, D-Tyr6]GnRH from mutant GnRHR, GnRHR L112K; how it was run: as §1
Sequence of Gonadotropin-releasing hormone receptor (Homo sapiens, UniProt P30968, L112K) (P30968 whole entry L112K): as the sequence (P30968 whole entry Y284L) above, with L112K, L284Y counted along it

[26] = target: Gonadotropin-releasing hormone receptor (Homo sapiens, UniProt P30968, Q189P); assay: Displacement of [125I]-His5, D-Tyr6]GnRH from mutant GnRHR, GnRHR Q189P
[27] = target: Gonadotropin-releasing hormone receptor (Homo sapiens, UniProt P30968, S118A); assay: Displacement of [125I]-His5, D-Tyr6]GnRH from mutant GnRHR, GnRHR S118A
Sequence of Gonadotropin-releasing hormone receptor (Homo sapiens, UniProt P30968, S118A) (P30968 whole entry S118A): as the sequence (P30968 whole entry Y284L) above, with S118A, L284Y counted along it

[28] = target: Gonadotropin-releasing hormone receptor (Homo sapiens, UniProt P30968, L112F); assay: Displacement of [125I]-His5, D-Tyr6]GnRH from mutant GnRHR, GnRHR L112F; how it was run: as §1
Sequence of Gonadotropin-releasing hormone receptor (Homo sapiens, UniProt P30968, L112F) (P30968 whole entry L112F): as the sequence (P30968 whole entry Y284L) above, with L112F, L284Y counted along it

[29] = target: Gonadotropin-releasing hormone receptor (Homo sapiens, UniProt P30968, F309Q); assay: Displacement of [125I]-His5, D-Tyr6]GnRH from mutant GnRHR, GnRHR F309Q; how it was run: as §1
[30] = target: Gonadotropin-releasing hormone receptor (Homo sapiens, UniProt P30968, S168I); assay: Displacement of [125I]-His5, D-Tyr6]GnRH from mutant GnRHR, GnRHR S168I
Sequence of Gonadotropin-releasing hormone receptor (Homo sapiens, UniProt P30968, S168I) (P30968 whole entry S168I): as the sequence (P30968 whole entry Y284L) above, with S168I, L284Y counted along it

Sequence of Gonadotropin-releasing hormone receptor (Homo sapiens, UniProt P30968, E111Q) (P30968 whole entry E111Q): as the sequence (P30968 whole entry Y284L) above, with E111Q, L284Y counted along it

Row | IC50 [1] | IC50 [2] | IC50 [3] | IC50 [4] | IC50 [5] | IC50 [6] | IC50 [7] | IC50 [8] | IC50 [9] | IC50 [10] | IC50 [11] | IC50 [12] | IC50 [13] | IC50 [14] | IC50 [15] | IC50 [16] | IC50 [17] | IC50 [18] | IC50 [19] | IC50 [20] | SMILES | further results
1 | 11.5 nM | 277 nM | 16.9 nM | 13.6 nM | 139 nM | 108 nM | 6.8 nM | 15.8 nM | 56.1 nM | 17.7 nM | 11.2 nM | 22.4 nM | 17.8 nM | 3.7 nM | 13.1 nM | 23.3 nM | 57.1 nM | 3.7 nM | 19.8 nM | 21.3 nM | COc1c(C)cc(-c2[nH]c3ccc(C(C)(C)C(=O)N(CC(C)C)CC(C)C)cc3c2[C@H](C)CNCCc2ccccc2)cc1C | IC50 [21]: 11 nM; IC50 [22]: 15.1 nM; IC50 [23]: 11.3 nM; IC50 [24]: 10.8 nM; IC50 [25]: 24.2 nM; IC50 [26]: 10.8 nM; IC50 [27]: 46.8 nM; IC50 [28]: 29.5 nM; IC50 [29]: 222 nM; IC50 [30]: 15.2 nM
2 | 3.3 nM | 186 nM | 4.4 nM | 10.5 nM | 10.3 nM | 316 nM | 60.1 nM | 2.4 nM | 4.8 nM | 8.1 nM | 1.9 nM | 2.5 nM | 3.6 nM | 12.7 nM | 4.1 nM | 50.6 nM | 4.9 nM | 12.4 nM | 3.7 nM | 3.9 nM | CC(C)C[C@H](NC(=O)[C@@H](Cc1ccc(O)cc1)NC(=O)[C@H](Cc1c[nH]cn1)NC(=O)[C@H](CO)NC(=O)[C@H](Cc1c[nH]c2ccccc12)NC(=O)[C@H](Cc1c[nH]cn1)NC(=O)[C@@H]1CCC(=O)N1)C(=O)N[C@@H](CCCN=C(N)N)C(=O)N1CCC[C@H]1C(=O)NCC(N)=O | IC50 [21]: 3.7 nM; IC50 [22]: 2.9 nM; IC50 [23]: 3.1 nM; IC50 [24]: 3.8 nM; IC50 [25]: 3.5 nM; IC50 [26]: 1.9 nM; IC50 [27]: 3.3 nM; IC50 [28]: 2.7 nM; IC50 [29]: 65.1 nM; IC50 [30]: 3.8 nM
